The text below walks through data of ChEMBL document CHEMBL1153115, “Synthesis, antimalarial activity and cytotoxicity of 4-aminoquinoline-triazine conjugates” (Bioorg Med Chem Lett, 2010).

The structures appear in SMILES notation.

In assay [1] the test system is Plasmodium falciparum. The assay is described as follows: Antiplasmodial activity against chloroquine-sensitive Plasmodium falciparum D6 by LDH release assay. It counts as functional, organism-based.
Assay [2] has as its system Plasmodium falciparum. The assay is described as follows: Antiplasmodial activity against chloroquine-resistant Plasmodium falciparum W2 by LDH release assay. Format: functional, organism-based.
Assay [3] is described as follows: Selectivity index, IC50 for african green monkey (Cercopithecus aethiops) Vero cells to IC50 for chloroquine-sensitive Plasmodium falciparum D6. It counts as functional. A digest of the protocol:
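The selectivity index of antimalarial activity was calculated from Vero cell cytotoxicity relative to the antiplasmodial IC50 against each P. falciparum clone (D6 or W2).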

Assay [4] in a line: Cytotoxicity against pig LLC-PK11 cells. Format: cell-based. The note with it: Sus scrofa. In outline:
(§1)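 Cytotoxicity was run in parallel on three mammalian lines: LLC-PK11 (pig kidney epithelial cells), HepG2 (human hepatoma cells) and Vero (monkey kidney […]). Compounds with no cytotoxicity up to the highest tested concentration, 48, were recorded as NC.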

The test system of a further assay is HepG2. Kind of assay: Cytotoxicity against human HepG2 cells. Format: cell-based. A digest of the protocol: as §1
In another assay the test system is Vero. Kind of assay: Cytotoxicity against african green monkey Vero cells. Format: cell-based. The note with it: Chlorocebus sabaeus. In outline:
as §1

Assay [5] in a line: Selectivity index, IC50 for african green monkey (Cercopithecus aethiops) Vero cells to IC50 for chloroquine-resistant Plasmodium falciparum W2.

On to `COc1cc(Nc2nc(NCCCNc3ccnc4cc(Cl)ccc34)nc(N3CCOCC3)n2)cc(OC)c1`, for which the IC50 stood at 250 nM in the assay on Plasmodium falciparum [1]; 220 nM in the assay with Plasmodium falciparum [2]; 8300 nM in assay [4]; 25400 nM in the assay on HepG2; 32700 nM in the assay on Vero. For the same compound, the figures for the “Selectivity Index” value in assay [3] and in assay [5] were 130.8 and 148.6, respectively.

For the compound `Clc1ccc2c(NCCCNc3nc(NC4CCCCC4)nc(N4CCCCC4)n3)ccnc2c1`, the half-inhibitory concentration (IC50) in the assay on Plasmodium falciparum [1] came out at 1740 nM; with Plasmodium falciparum [2] it was 2220 nM; in assay [4], 10500 nM; in the assay on HepG2, 8300 nM; with Vero it was 34300 nM. For the same compound, the “Selectivity Index” value in assay [3] worked out at 19.7; in assay [5] it was 15.4.

For `C[C@@H]1CC[C@H]2[C@@H](C)C(=O)O[C@@H]3O[C@@]4(C)CC[C@@H]1[C@]32OO4` [ARTEMISININ], the values for the IC50 in the assay with Plasmodium falciparum [1] and with Plasmodium falciparum [2] were 30 nM and 25 nM, respectively. The entries for the “Selectivity Index” value in assay [3] and in assay [5] were over 500 and over 670, respectively.

Turning to `COc1cccc2c1C(=O)c1c(O)c3c(c(O)c1C2=O)C[C@@](O)(C(=O)CO)C[C@@H]3O[C@H]1C[C@H](N)[C@H](O)[C@H](C)O1` [DOXORUBICIN], the IC50 in assay [4] was 850 nM; in the assay on HepG2, 420 nM; with Vero, 20000 nM.
